# Screening results (PubChem BioAssay)
# MEKK2wt PB1 HTS: raises or lowers MEK5 binding to wildtype human MEKK2 PB1 domain | Q9Y2U5 | bead flow cytometry, Alexa488-MEK5 binding to MEKK2 WT; actives lie on both sides | binding response (% of control), % at 10 µM | 290,000 tested, 1.1% active | AID 1531; in the data active = binding response below about 67% or above about 130%; inconclusive = no clear call, values can overlap the other calls; inactive = in between
# Rce1 inhib: inhibitors of yeast Ras-converting enzyme | Q03530 | yeast membranes, quenched prenylated peptide cleavage fluorescence | calls only | 290,000 tested, 0.27% active | AID 2563;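 active = fall in fluorescence gain of 50% or more versus controls, with final raw signal at or below 3038400; inconclusive = same 50% fall but final raw signal above 3038400; inactive = fall in fluorescence gain under 50%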;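 note: plate controls were neutral control wells for no effect and wells lacking membranes for full effect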
# Target sequence (Q03530 whole entry, looked up): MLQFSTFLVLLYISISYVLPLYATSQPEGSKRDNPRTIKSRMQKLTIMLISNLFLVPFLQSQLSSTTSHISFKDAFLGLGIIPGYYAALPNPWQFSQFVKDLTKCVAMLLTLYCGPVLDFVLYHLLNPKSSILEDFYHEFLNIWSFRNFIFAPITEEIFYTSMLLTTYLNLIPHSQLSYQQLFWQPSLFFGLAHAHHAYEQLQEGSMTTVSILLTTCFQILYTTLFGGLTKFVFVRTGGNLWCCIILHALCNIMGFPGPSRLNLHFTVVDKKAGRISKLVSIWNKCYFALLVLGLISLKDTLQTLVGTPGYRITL
# MEKK3 PB1 HTS: modulators (inhibitors or enhancers) of MEK5 binding to human MEKK3 PB1 domain; Q99759; 290,000 tested, 1.4% active; binding response (% of control), % at 10 µM; bead-based flow cytometry, Alexa488-MEK5 binding to MEKK3; actives lie on both sides; 0 = blocked by unlabeled MEK5, 100 = vehicle;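 active = binding response more than 3 SD above or below the average of its plate-row segment, actives on both sides; inconclusive = wells at one plate position flagged as instrument error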;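 note: Alexa488 bead fluorescence after subtracting the streptavidin-only scavenger bead signal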
# T cell HTS: modulates CD8 T cell binding to vesicles. 2C CD8+ T cell-vesicle binding, flow cytometry; hits give low values. AID 2052. 330,000 tested, 0.068% active. response (vesicle binding), % at 7 µM;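 active = response, share of CD8 T cells binding vesicles, and their 90th percentile fluorescence all below set limits, cut at about 80% in these data, passing the limit was not always enough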;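 note: values below 100% mean blocked vesicle binding to the CD8+ T cells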
#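 Read-out – percent CD8+ FL2 mean versus row control · System – murine 2C transgenic CD8+ T lymphocytes · Times – 1.5 h cell–vesicle binding at 37 °C, then 20 min icy labelling · Control set – naked vesicles low, QL9 vesicles with vehicle high · Detection – cytometric PE anti-B7-1 and Alexa647 anti-CD8 signals after 1% paraformaldehyde fixation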
# UCH37 inh: human UCH37 deubiquitinating enzyme inhibition. purified proteasome/UCH37, Ub-AMC cleavage fluorescence. inhibition, % (no concentration beside the values). 330,000 tested, 0.33% active. AID 588478;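 active = mean inhibition over replicate wells above about 20%, limit read from the data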;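 note: 0% = compound-free wells with enzyme and 100% = wells lacking proteasome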
#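 assay system = human UCH37 enzyme supplied as purified proteasome complex | amount = proteasome at 0.15 nM in the dispensed enzyme solution | schedule = 30 min compound-proteasome preincubation then 25 min substrate reaction, room temperature | measured by = fluorescence, ex 355 nm, em 460 nm | benchmarks = no-proteasome wells (full inhibition) and compound-free wells (no inhibition)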
# MEKK2 mut-MEK5: signal of MEK5 binding to mutant human MEKK2 PB1 domain | 290,000 tested, 0.35% active | bead flow cytometry, Alexa488-MEK5 binding to MEKK2 mutant | percent response, % at 10 µM; in the data active = percent response above about 24%, passing the limit was not always enough
# Numbers without * were called inactive; i = inactive; ? = inconclusive; nt = no result shown; + = active, no number; [ ] = remark or other dose. Shown are actives, neighbours in structure and some others; about 2.5% of the full set was active somewhere.
SMILES,MEKK2wt PB1 HTS,Rce1 inhib,MEKK3 PB1 HTS,T cell HTS,UCH37 inh,MEKK2 mut-MEK5
CS(=O)(=O)Nc1ccccc1C(=O)NCc1ccccc1Cl,99.0,+,99.0,137.8,nt,0.0
O=C(NN=Cc1ccncc1)c1ccc(NC(=O)c2ccc(Cl)cc2)cc1,nt,nt,nt,nt,1.9,nt
O=C(NN=Cc1cccs1)c1[nH]ncc1Br,nt,nt,nt,nt,6.0,nt
OC(COCc1ccccc1)CN1CCN(Cc2ccc3c(c2)OCO3)CC1 (stereo not drawn),101.0,i,92.0,177.5,2.9,2.0
CCN(C(=O)C1CCCN1S(=O)(=O)c1ccc2c(c1)n(C)c(=O)c(=O)n2C)c1ccccc1 (stereo not drawn),96.0,i,96.0,32.3*,3.9,-1.0
O=C(NN=Cc1cc(Br)c(O)c([N+](=O)[O-])c1)C(O)(c1ccccc1)c1ccccc1,nt,nt,nt,nt,19.1,nt
CC(=O)NCc1ccc(S(=O)(=O)N/N=C/c2ccccc2)cc1,101.0,i,106.0,209.0,nt,-1.0
Cc1cc(C)nc(SCC(=O)N2CCCCC2)n1,-2.0*,i,91.0,338.9,1.6,14.0
CCOc1ccc(C(=O)SC2=NCCS2)cc1,102.0,i,99.0,791.0,-0.6,-1.0
Nc1cc(N2CCCC2)c(Cl)cc1[N+](=O)[O-],99.0,i,100.0,414.3,-1.6,-1.0
N#Cc1c(N2CCN(C(=O)c3ccccc3)CC2)nc(-c2ccccc2)c2c1CCCC2,90.0,+,102.0,683.7,-146.7,0.0
Cc1ccc2[nH]c3c(N4CCN(Cc5ccc6c(c5)OCO6)CC4)ncnc3c2c1,nt,nt,nt,nt,-29.3,nt
COc1ccc(NC(=O)c2c[nH]n3c(=O)cc(C4CCN(C(=O)OC(C)(C)C)CC4)nc23)cc1Cl,82.0,i,97.0,422.4,6.1,-18.0
CCCn1c(C)cc(-c2csc(N)n2)c1C,93.0,i,88.0,171.6,0.2,-2.0
Cc1ccsc1/C=N/NC(=O)c1nnn(-c2nonc2N)c1C(C)C,105.0,+,102.0,245.8,nt,3.0
Cc1cccc(C)c1NC1=NC2(CCCCC2)N=C(N)N1,95.0,i,88.0,499.2,1.1,-6.0
CC(=O)c1ccc(NC(=O)C(C)N2CCN(C/C=C/c3ccccc3)CC2)cc1 (stereo not drawn),120.0,i,191.0*,368.7,2.2,+
COc1ccc(C2/C=C\CN(C(=O)c3ccc(C)cc3)[C@H](Cc3ccccc3)C(=O)N2Cc2ccc(F)cc2)cc1 (stereo partly drawn),94.0,+,96.0,422.6,3.6,-1.0
CC1(C)Cc2c(sc3ncnc(NNC(=S)NCc4ccccc4)c23)CO1,108.0,i,132.0*,268.7,0.6,0.0
CN(C)c1ccc(/C=N/NC(=O)CNC(=O)c2ccco2)cc1,100.0,+,101.0,407.9,nt,4.0
Cc1ccc(CCC2C3=C(CCCC3=O)OC3=C2C(=O)CCC3)cc1,84.0,i,81.0,0.0*,5.7,-10.0
COc1ccccc1NC(=O)Cc1nnc(SCC(=O)Nc2nccs2)n1C,99.0,+,102.0,276.6,0.3,-4.0
Cc1csc(NN=Cc2ccc(O)c([N+](=O)[O-])c2)n1,nt,nt,nt,nt,20.4*,nt
COC(=O)c1c(C)nc(C)c(C(=O)OC)c1-c1cccs1,93.0,i,87.0,233.4,0.6,64.0*
Cn1cc(CN2CCCC(C(=O)Nc3cccc(-c4cc5ccccc5[nH]4)c3)C2)cn1 (stereo not drawn),175.0*,nt,110.0,265.5,nt,30.0*
SMILES,MEKK2wt PB1 HTS,Rce1 inhib,MEKK3 PB1 HTS,T cell HTS,UCH37 inh,MEKK2 mut-MEK5
COc1cccc(/C=C2/Sc3ccc(C(=O)NCCCN4CCCC4)cc3NC2=O)c1,167.0*,i,109.0,506.4,3.7,21.0
CS/C(N)=N/N=Cc1ccc2c(c1)OCO2,nt,nt,nt,nt,8.1,nt
COc1ccc(-c2sc(Nc3ccccc3)n[n+]2-c2ccc(F)cc2)cc1Br,114.0,i,103.0,670.4,2.7,8.0
Cc1ccc(C2(C)NC(=O)N(CC(=O)Nc3c(C)n(C)n(-c4ccccc4)c3=O)C2=O)cc1 (stereo not drawn),131.0,i,106.0,203.9,2.1,20.0
c1ccc(C[n+]2cccc3c4ccccc4ccc32)cc1,105.0,+,101.0,0.0,-146.8,17.0
COc1cc(/C=N/NC(=O)c2ccncc2)ccc1OC(=O)c1cc(OC)c(OC)c(OC)c1,102.0,+,99.0,326.4,nt,3.0
